GI50 data for 61 compounds are collected here from ChEMBL document CHEMBL1240409, “Design, synthesis and evaluation of (E)-alpha-benzylthio chalcones as novel inhibitors of BCR-ABL kinase” (Bioorg Med Chem, 2010).

SMILES strings stand for the structures.

The subject of assay [1] is K562. As to the kind of experiment: Growth inhibition of human K562 cells expressing p210Bcr/Abl after 96 hrs by trypan blue exclusion assay. The conditions noted are these: K562, 96 h. The format is functional, cell-based. A digest of the protocol: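 K562 cells were kept in RPMI with 10% FBS and penicillin–streptomycin at 37 °C under 5% CO2. Cells were seeded at 1 × 10^5 cells/mL with a range of compound concentrations, using DMSO as the negative control. After 96 h, viability was counted by Trypan blue exclusion and expressed as percent of DMSO control to derive GI50.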

Assay [2] has as its system DU-145. The experiment in a line: Growth inhibition of human DU145 cells after 96 hrs by trypan blue exclusion assay. The format is functional. The conditions noted are these: DU-145, 96 h.

`O=C(/C(=C\c1ccc(O)c([N+](=O)[O-])c1)SCc1ccccc1Cl)c1ccc(Cl)cc1`: the GI50 in assay [1] and in assay [2] was 10 µM in each case.
With `CN(C)c1ccc(/C=C(/SCc2ccc(Cl)cc2)C(=O)c2ccc(Br)cc2)cc1`, the GI50 in assay [1] turned out to be 1 µM; in assay [2] it was 10 µM.
For `CC(=O)Oc1ccc(/C=C(\C(=O)c2ccc(Cl)cc2)S(=O)(=O)c2ccc(C)cc2)cc1` the same measures were 10 µM and 25 µM.
For the compound `Cc1ccc(S/C(=C/c2c[nH]c3ccc(Br)cc23)C(=O)c2ccc(Cl)cc2)cc1`, the GI50 in assay [1] and in assay [2] was 1 µM throughout.
For `COc1ccc(/C=C(\C(=O)c2ccc(Cl)cc2)S(=O)(=O)c2ccc(Br)cc2)cc1O`, the GI50 in assay [1] and in assay [2] was 10 µM throughout.
`Cc1cc(C)cc(/C=C(/SCc2ccc(Br)cc2)C(=O)c2ccccc2Cl)c1`: the GI50 in assay [1] and in assay [2] was 10 µM throughout.
Regarding `O=C(/C(=C\c1ccc(Br)cc1)S(=O)(=O)c1ccc(Br)cc1)c1ccc(Br)cc1`, the GI50 in assay [1] and in assay [2] was 10 µM each time.
On to `Cc1ccsc1/C=C(/SCc1ccc(Cl)cc1)C(=O)c1ccc(Br)cc1`, for which the 50% growth inhibitory concentration (GI50) in assay [1] and in assay [2] was 25 µM in each case.
Consider `O=C(/C(=C\c1ccc([N+](=O)[O-])c(O)c1)SCc1ccc(Br)cc1)c1cc(Cl)ccc1O`, for which the concentration for 50% growth inhibition (GI50) in assay [1] and in assay [2] was 10 µM each time.
Take `COc1cc(OC)c(C=C(C(=O)c2ccc(Cl)cc2)S(=O)(=O)Cc2ccccc2Cl)c(OC)c1`: the GI50 is 25 µM in assay [1] and above 100 µM in assay [2].
`O=C(/C(=C\c1ccc(O)c([N+](=O)[O-])c1)S(=O)(=O)c1ccc(I)cc1)c1ccc(Br)cc1`: the GI50 in assay [1] and in assay [2] was 25 µM each time.
Take `Cc1ccc(C(=O)/C(=C\c2ccc(N(C)C)cc2)S(=O)(=O)c2ccc(Cl)cc2)cc1`: the concentration for 50% growth inhibition (GI50) in assay [1] and in assay [2] was 50 µM each time.
For `O=C(/C(=C\c1ccc(O)cc1O)Sc1ccc(Br)cc1)c1ccc(Cl)cc1`, the 50% growth inhibitory concentration (GI50) in assay [1] turned out to be 25 µM; in assay [2], 50 µM.
On to `O=C(/C(=C\c1ccc(Br)cc1)S(=O)(=O)Cc1ccc(F)cc1)c1ccc(Br)cc1`, for which the concentration for 50% growth inhibition (GI50) in assay [1] came out at 10 µM; in assay [2] it was 25 µM.
With `Cc1ccsc1/C=C(/SCc1ccc(Cl)cc1)C(=O)c1ccc(Cl)cc1`, the concentration for 50% growth inhibition (GI50) in assay [1] and in assay [2] was 50 µM in each case.
In the case of `Nc1c(Br)cc(Br)cc1/C=C(/Sc1ccc(Br)cc1)C(=O)c1ccc(Br)cc1`, the concentration for 50% growth inhibition (GI50) in assay [1] and in assay [2] was above 100 µM throughout.
`Cc1ccc(S/C(=C/c2cc(Cl)cc(Cl)c2Cl)C(=O)c2ccc(Cl)cc2)cc1`: the GI50 in assay [1] and in assay [2] was 50 µM each time.
Consider `O=C(/C(=C\c1ccc(I)cc1)S(=O)(=O)c1ccc(Br)cc1)c1ccc(Br)cc1`, for which the values for the 50% growth inhibitory concentration (GI50) in assay [1] and in assay [2] were 9 µM and 1 µM, respectively.
For the compound `O=C(/C(=C/c1ccc(Cl)cc1)Cc1c[nH]c2ccccc12)c1ccc(Cl)cc1Cl`, the GI50 in assay [1] and in assay [2] was 10 µM in each case.
As to `COc1ccc(/C=C(\C(=O)c2ccc(Br)cc2)S(=O)(=O)Cc2ccc(Cl)cc2)c(O)c1`, the GI50 in assay [1] and in assay [2] was 10 µM each time.
For `Cc1ccc(S(=O)(=O)/C(=C/c2ccc(Oc3ccccc3)cc2)C(=O)c2ccc(Cl)cc2)cc1`, the GI50 in assay [1] and in assay [2] was 1 µM in each case.
Turning to `Cc1ccc(S/C(=C/c2ccc[nH]2)C(=O)c2ccc(Cl)cc2)cc1`, the 50% growth inhibitory concentration (GI50) in assay [1] and in assay [2] was 10 µM in each case.
As to `CSc1ccc(/C=C(/SCc2ccc(Cl)cc2)C(=O)c2ccc(Cl)cc2)cc1`, the values for the GI50 in assay [1] and in assay [2] were 1 µM and 25 µM, respectively.
The like results for `O=C(/C(=C\c1ccc(F)cc1C(F)(F)F)S(=O)(=O)Cc1ccc(Cl)c(Cl)c1)c1ccc(Cl)cc1` were, in that order, 1 µM and 1 µM.
The like results for `COc1ccccc1/C=C(/SCc1ccc(F)cc1)C(=O)c1ccc(Cl)cc1` were, in that order, 1 µM and 10 µM.
For `O=C(/C(=C\c1ccc(Br)cc1)SCc1ccc(Cl)cc1)c1ccc(Br)cc1` the same measures were 1 µM and 1 µM.
In the case of `O=C(/C(=C\c1ccc(O)c([N+](=O)[O-])c1)SCc1ccc(Br)cc1)c1c(F)c(F)c(F)c(F)c1F`, the 50% growth inhibitory concentration (GI50) in assay [1] and in assay [2] was 10 µM in each case.
`O=C(/C(=C\c1ccc(O)c([N+](=O)[O-])c1)Sc1ccc(Br)cc1)c1ccc(Br)cc1`: the GI50 in assay [1] and in assay [2] was 1 µM in each case.
`CN(C)c1ccc(/C=C(\C(=O)c2ccc(C(=O)O)cc2)S(=O)(=O)Cc2ccc(Cl)cc2)cc1`: the GI50 in assay [1] and in assay [2] was above 100 µM throughout.
On to `O=C(C(=Cc1ccc(Br)cc1)S(=O)(=O)Cc1ccc(I)cc1)c1ccc(I)cc1`, for which the concentration for 50% growth inhibition (GI50) in assay [1] and in assay [2] was 20 µM each time.
As to `O=C(/C(=C\c1c[nH]c2ccc(Br)cc12)SCc1ccc(Cl)cc1Cl)c1ccc(Cl)cc1`, the 50% growth inhibitory concentration (GI50) in assay [1] was 1 µM; in assay [2], 10 µM.
With `Cc1ccc(CS(=O)(=O)/C(=C/c2ccc(Cl)cc2)C(=O)c2ccc(Cl)cc2)cc1`, the GI50 in assay [1] and in assay [2] was 25 µM throughout.
Consider `O=C(/C(=C\c1ccc(F)cc1Cl)S(=O)(=O)c1ccc(Br)cc1)c1ccc(Br)cc1`, for which the GI50 worked out at 25 µM in assay [1] and 50 µM in assay [2].
For `Cc1ccc(/C=C(\C(=O)c2ccc(Cl)cc2)S(=O)(=O)Cc2ccc(F)cc2)s1` the same measures were 50 µM and 50 µM.
In the case of `O=C(/C(=C\c1cccc(Cl)c1Cl)SCc1ccc(Cl)cc1)c1ccc(Cl)cc1`, the concentration for 50% growth inhibition (GI50) in assay [1] is 1 µM; in assay [2] it was 10 µM.
Regarding `COc1ccccc1/C=C(/SCc1ccc(Cl)cc1)C(=O)c1ccc([N+](=O)[O-])cc1`, the figures for the GI50 in assay [1] and in assay [2] were 1 µM and 10 µM, respectively.
For `Cc1ccc(CS/C(=C/c2ccc(Br)cc2)C(=O)c2ccc(Cl)cc2)cc1` the same measures were 1 µM and 10 µM.
As for `Cc1ccc(S(=O)(=O)/C(=C/c2ccc(C)s2)C(=O)c2ccc(Br)cc2)cc1`, the GI50 in assay [1] was 50 µM; in assay [2], 25 µM.
For `Cc1ccc(CS/C(=C/c2ccc(Cl)c([N+](=O)[O-])c2)C(=O)c2ccc(C(=O)O)cc2)cc1` the same measures were 1 µM and 1 µM.
As for `O=C(/C(=C\c1ccc(O)c([N+](=O)[O-])c1)Sc1ccc(Br)cc1)c1c(F)c(F)c(F)c(F)c1F`, the GI50 in assay [1] and in assay [2] was 1 µM in each case.
For `O=C(/C(=C\c1ccc(O)cc1)SCc1ccc(Cl)cc1)c1ccc(Cl)cc1`, the values for the concentration for 50% growth inhibition (GI50) in assay [1] and in assay [2] were 1 µM and 10 µM, respectively.
Regarding `Cc1ccc(S(=O)(=O)/C(=C/c2ccc(N(C)C)cc2)C(=O)c2ccc(Cl)cc2)cc1`, the GI50 in assay [1] and in assay [2] was above 100 µM throughout.
On to `O=C(/C(=C\c1ccc(O)c([N+](=O)[O-])c1)Sc1c(F)c(F)c(F)c(F)c1F)c1ccc(Br)cc1`, for which the GI50 in assay [1] and in assay [2] was 10 µM each time.
Take `Cc1ccc(CS/C(=C/c2cccc(Cl)c2Cl)C(=O)c2ccc(Cl)cc2)cc1`: the GI50 in assay [1] and in assay [2] was 25 µM each time.
`Cc1ccsc1/C=C(/SCc1ccc(F)cc1)C(=O)c1ccc(Br)cc1`: the concentration for 50% growth inhibition (GI50) is above 100 µM in assay [1] and 50 µM in assay [2].
The like results for `O=C(/C(=C\c1ccc(F)cc1C(F)(F)F)[S+]([O-])Cc1ccc(Cl)cc1)c1ccc(Cl)cc1` (configuration not stated) were, in that order, 50 µM and 50 µM.
Consider `COc1ccc(/C=C(/SCc2ccc(F)cc2)C(=O)c2ccc(Cl)cc2)c(OC)c1OC`, for which the 50% growth inhibitory concentration (GI50) in assay [1] and in assay [2] was 10 µM throughout.
Regarding `Cc1ccc(S/C(=C/c2cc(C)cc(C)c2)C(=O)c2ccc(Cl)cc2)cc1`, the values for the concentration for 50% growth inhibition (GI50) in assay [1] and in assay [2] were 25 µM and 50 µM, respectively.
For `COc1ccc(/C=C(\C(=O)c2ccc(Br)cc2)S(=O)(=O)Cc2ccc(Cl)cc2)cc1` the same measures were 10 µM and 25 µM.
The like results for `O=C(/C(=C\c1ccc(Cl)cc1)S(=O)(=O)c1ccc(Br)cc1)c1ccc(Br)cc1` were, in that order, 50 µM and 50 µM.
The like results for `O=C(/C(=C\c1ccc(O)cc1)S(=O)(=O)Cc1ccc(F)cc1)c1ccc(Br)cc1` were, in that order, 10 µM and 10 µM.
Regarding `CCOc1ccc(/C=C(\C(=O)c2ccc(Cl)cc2)S(=O)(=O)Cc2ccc(F)cc2)cc1OC`, the GI50 in assay [1] was determined as 25 µM; in assay [2] it was 50 µM.
On to `O=C(O)c1ccc(C(=O)/C(=C\c2ccc(N3CCN(Cc4ccccc4)CC3)c([N+](=O)[O-])c2)SCc2ccc(F)cc2)cc1`, for which the GI50 in assay [1] and in assay [2] was 1 µM in each case.
On to `Cc1ccc(CS/C(=C/c2ccc(Cl)cc2)C(=O)c2ccc(Cl)cc2)cc1`, for which the values for the 50% growth inhibitory concentration (GI50) in assay [1] and in assay [2] were 1 µM and 10 µM, respectively.
Regarding `O=C(/C(=C\c1cc(Br)c(O)c(Br)c1)S(=O)(=O)Cc1ccc(Br)cc1)c1ccc(Br)cc1`, the GI50 in assay [1] and in assay [2] was 25 µM in each case.
Regarding `O=C(/C(=C\c1c[nH]c2ccccc12)S(=O)(=O)Cc1ccc(F)cc1)c1ccc(Cl)cc1`, the 50% growth inhibitory concentration (GI50) in assay [1] and in assay [2] was 50 µM each time.
On to `O=C(/C(=C\c1c(O)cc(O)cc1O)S(=O)(=O)c1ccccc1Br)c1ccc(Cl)cc1`, for which the GI50 in assay [1] and in assay [2] was 50 µM each time.
With `O=C(/C(=C\c1ccccc1OCc1ccccc1)Sc1ccccc1Cl)c1ccccc1Cl`, the GI50 in assay [1] and in assay [2] was 50 µM each time.
With `Cc1ccc(CS/C(=C/c2c[nH]c3ccc(Br)cc23)C(=O)c2ccc(Cl)cc2)cc1`, the 50% growth inhibitory concentration (GI50) in assay [1] and in assay [2] was 1 µM each time.
Consider `Cc1ccsc1/C=C(\C(=O)c1ccc([N+](=O)[O-])cc1)S(=O)(=O)Cc1ccc(Cl)cc1`, for which the GI50 in assay [1] and in assay [2] was 1 µM in each case.
For the compound `Cc1ccc(S(=O)(=O)/C(=C/c2sccc2C)C(=O)c2ccc(Cl)cc2)cc1`, the GI50 in assay [1] and in assay [2] was 10 µM each time.
